Activation data for 85 molecules are collected here from PubChem BioAssay AID624467 (The Scripps Research Institute Molecular Screening Center, 2012).

Structures are written as SMILES. The campaign covered roughly 360,000 compounds. About 3,600 (1%) were called active. The list comes from a sample in which actives are over-represented; it also holds similar structures and randomly drawn compounds. Values without a mark were called inactive.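 Rule for the calls: active = activation above the mean activation of all test compounds in the run plus 3 SD (cut at about 38% in these data); inactive = the rest.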

Trace amine-associated receptor 1 (Homo sapiens), sequence (Q96RJ0 whole entry, looked up): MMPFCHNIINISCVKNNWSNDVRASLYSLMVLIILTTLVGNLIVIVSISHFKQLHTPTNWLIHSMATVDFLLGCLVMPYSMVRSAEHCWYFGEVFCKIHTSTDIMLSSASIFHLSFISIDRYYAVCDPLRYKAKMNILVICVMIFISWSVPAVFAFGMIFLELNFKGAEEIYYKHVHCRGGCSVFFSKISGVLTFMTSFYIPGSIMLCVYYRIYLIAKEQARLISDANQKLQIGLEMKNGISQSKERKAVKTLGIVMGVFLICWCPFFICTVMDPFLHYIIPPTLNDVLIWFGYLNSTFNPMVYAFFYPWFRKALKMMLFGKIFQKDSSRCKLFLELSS

For the test, the target named is Trace amine-associated receptor 1 (Homo sapiens) (UniProt Q96RJ0). As to the kind of experiment: human TAAR1 agonists, primary screen, Fluo-8 calcium fluorescence, CHO RD-HGA16 cells (AID 624467). Conditions: CHO RD-HGA16 TAAR1, Fluo-8 calcium fluorescence; at 3 µM; active compounds read high; vehicle wells 0%, saturating PEA agonist 100%. In short, it runs like this: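 Repeats: no replicates (n 1) | Material: CHO-derived RD-HGA16 cells with stable Gα16 and human TAAR1 | Technique: Kinetic Fluo-8 calcium fluorescence | Schedule: 17-24 h seeding, 75 min 37 °C dye, 30 min RT | Evaluation: % activation from peak over basal fluorescence ratio, DMSO-to-PEA scaled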
For the molecule `O=C(NCCC1=CCCCC1)c1ccc(-n2cncn2)cc1`, the activation is 1.68%. As to `O=C(C(=O)N1CCN(c2ccccc2)CC1)c1ccc2c(c1)OCO2`, the activation is -0.35%.

As for `Cc1cc(=O)oc2c(C)c(OCC(=O)NCCc3ccc(S(N)(=O)=O)cc3)ccc12`, the activation was 0.73%.

As to `CCOc1ccc(Nc2nc(Cc3nnc(SCC(=O)NC4CCCC4)n3C)cs2)cc1`, the activation is 11.9%.

As to `Cc1cc(O)ccc1-c1cc(C(=O)NCc2cc(C(F)(F)F)cc(C(F)(F)F)c2)[nH]n1`, the activation was 39.9% (active).

In the case of `CC(C)CC(=O)NC(=S)NNC(=O)c1cccc([N+](=O)[O-])c1`, the activation is 20.7%. In the case of `COCCCn1c(SCC(=O)NC2CCCC2)nnc1-c1ccccc1`, the activation is 0.55%. Then `Cc1nc(C(=O)Nc2ccc(Cl)cc2)sc1C1(C)CC(c2ccccc2)=NO1` (stereo not given), with 5.24%. Take `CC(Oc1ccc(Cl)cc1)C(=O)Nc1ncccn1` (stereo not given): the activation was -0.09%.

On to `CCC(c1nnnn1Cc1ccco1)N(CCc1ccccc1)Cc1cc2ccc(OC)cc2[nH]c1=O` (stereo not given), for which the activation is 100% (active). For the molecule `CN1C(=O)CN2CCc3ccccc3C2c2cc(Cl)ccc21` (stereo not given), the activation was 3.95%. Consider `CC(C)N(Cc1nnc(-c2ccccc2Br)o1)C(=O)c1cc(Cl)nc2ccccc12`, for which the activation is 4.53%.

Take `CC(C)Nc1nnc(SCC(=O)c2c[nH]c3ccccc23)s1`: the activation is 1.89%.

With `Cc1cccc(OCCNC(=S)NC(=O)c2cccnc2)c1`, the activation was -0.63%. Then `Oc1ccccc1CNc1ncc(Br)cc1Br`, with 4.29%; and `O=C1CC(c2ccccc2)C(c2ccccc2)=NN1` (stereo not given), with 2.78%. The figure for `CC(C)(C)Nc1c(N)c(=O)oc2ccccc12` is 9.39%; for `C=CCNC(=O)COC(=O)c1ccccc1C(=O)N(C)C1CCCCC1` it is 5.08%. Then `NC[C@H](Cc1ccccc1)NCCc1cc(C(F)(F)F)cc(C(F)(F)F)c1`, with 47.6% (active).

As to `O=C(CO/N=C/c1ccccc1O)NNC(=O)c1ccccc1Cl`, the activation was 8.86%. In the case of `CCCCCc1c(-c2ccc(OC)c(OC)c2)ncn1CCc1ccccc1OC`, the activation was 60.6% (active). As for `CCC(c1nnnn1Cc1ccco1)N(Cc1cc2cc(OC)ccc2[nH]c1=O)C1CCCCC1` (stereo not given), the activation was 1.97%. Consider `COc1cccc(CNC(=O)[C@H]2CCCN2C(=O)[C@H]2CCCN2C(=O)C2CCCCC2)c1`, for which the activation was 2.02%. For the molecule `COc1ccc(C(=O)NC(=S)NNC(=O)c2c(-c3ccccc3)noc2C)cc1`, the activation is 120% (active). As to `Cc1ccc(C2(C)NC(=O)N(CC(=O)Nc3ccccc3C(=O)N3CCCCC3)C2=O)cc1` (stereo not given), the activation is 9.97%. The figure for `CC(=NNC(N)=O)c1ccc(Cl)c(-n2cccc2)c1` is 0.51%; for `CCCSc1nc2c(c(=O)n(C)c(=O)n2C)n1Cc1ccc(C)cc1` it is 52.6% (active); for `COc1ccc(-c2nc3n(c(=O)c2C#N)CCS3)c(OC)c1` it is 1.68%. Consider `CCCCCC(=O)NC(=S)NNC(=O)c1ccc([N+](=O)[O-])cc1`, for which the activation was 71.7% (active). The figure for `COc1cccc(-c2nc3nc(C)cc(C)n3c2NC2CCCCC2)c1` is 1.46%; for `O=C(NC1CC1)C1=C[C@H](c2c[nH]c3ccccc23)C[C@H](OCc2ccc(CO)cc2)O1` it is 5.4%. Then `O=C(CN(c1cccc(Cl)c1)S(=O)(=O)c1ccccc1)NN=C1CCCC1`, with -0.99%; and `CC1(C)CC(=O)C=C(c2ccccc2CO)C1=O`, with 0.98%.

`O=C(NNC(=O)c1cc(-c2ccccc2Cl)nc2ccccc12)c1csc(N2CCOCC2)n1`: the activation was 2.63%.

In the case of `O=c1cnnc(Nc2ccccc2F)[nH]1`, the activation was 19.6%. As for `COc1ccc(C(=O)N2CCCCC2c2cc(C(=O)Nc3ccccc3)no2)cc1` (stereo not given), the activation is -0.19%. As to `CCOc1ccc(/C=C(/NC(=O)c2ccccc2)C(=O)NCCC(=O)O)cc1`, the activation is 5.67%. The figure for `Cc1cc(C)c([N+](=O)[O-])cc1-c1ccc(/C=N/NC(=O)c2nonc2N)o1` is 41% (active); for `CN(C(=O)COC(=O)c1ccc(Br)o1)c1c(N)n(Cc2ccccc2)c(=O)[nH]c1=O` it is 0.16%; for `Cn1ccsc1=NC(=O)c1cc(S(=O)(=O)N2CCOCC2)ccc1Cl` it is 4.63%.

Consider `CCC(=O)Nc1nnc(S(=O)(=O)N2CCCc3ccccc32)s1`, for which the activation is 0.28%. Then `O=C(O)CC(SCC(=O)Nc1ccc(Br)cc1)C(=O)O` (stereo not given), with 5.77%; and `O=S(=O)(c1cccs1)N1CCc2ccccc2C1`, with 13%. Then `C/C(=N\NC(=O)CNC(=O)C(c1ccccc1)c1ccccc1)c1ccc(C)cc1`, with -0.46%; and `CCOC(=O)c1cc(-c2ccc(Cl)s2)nc2c1c(C)nn2C`, with 12.8%; and `CCOc1ccc(Cn2c(SCCCCC#N)nc3c2c(=O)n(C)c(=O)n3C)cc1OCC`, with 17.1%. `CCCCCc1c(Cc2ccccc2)ncn1CCc1ccccc1OC`: the activation is 62.8% (active). Turning to `CCC(C(=O)OCC(=O)Nc1c(Cl)cc(Cl)cc1Cl)c1ccccc1` (stereo not given), the activation was 8.86%. Consider `O=C1C=C(c2ccc(Cl)cc2)C(=O)N1Nc1ccccc1`, for which the activation was 58.9% (active). For the molecule `Nc1[nH]c(C(=O)c2ccc(Br)cc2)c(-c2ccc3c(c2)OCO3)c1C(=O)NCCc1c[nH]c2ccccc12`, the activation was 6.41%. Then `O=C(N/N=C/c1cc(Cl)cc([N+](=O)[O-])c1O)C(O)(c1ccccc1)c1ccccc1`, with 42.4% (active). Then `CCCCNC(=S)N/N=C1\CCCCc2ccccc21`, with -2.14%; and `COC(=O)C1=C(C)N(Cc2ccccc2C(F)(F)F)C(=NCc2ccc(C(F)(F)F)cc2)NC1c1ccc(F)cc1` (stereo not given), with 0.73%; and `COc1ccc(-c2cn[nH]c2-c2ccc(OC)cc2)cc1`, with 5.38%.

Take `COc1ccccc1N1CC(C(=O)Nc2ccc(S(=O)(=O)N3CCOCC3)cc2)CC1=O` (stereo not given): the activation is 1.9%. The figure for `C[C@@H]1CN([C@@H](C)CO)S(=O)(=O)c2ccc(C#Cc3cccc(F)c3)cc2O[C@H]1CN(C)S(=O)(=O)c1cn(C)cn1` is 20.9%; for `CC1CCc2sc(C(=O)N/N=C/C3CCCCC3)cc2C1` (stereo not given) it is 5.23%; for `O=C(O)Cn1cnc2c(NCc3ccccc3)ncnc21` it is 2.25%. Turning to `CCOc1ccc(Cn2nnc(C(=O)NCc3ccccc3)c2N)cc1`, the activation was 83.3% (active). With `Cc1noc(C)c1COC(=O)Cn1c(C)nc2ccccc21`, the activation is 1.89%. The figure for `Cc1ccc(NS(=O)(=O)c2ccc3c(c2)oc(=O)n3C)c(C)c1` is 3.17%; for `Cc1nc(-c2ccc(NC(=O)c3cccs3)cc2)cs1` it is 44.8% (active). Regarding `CCOc1ccc(Br)cc1CSC(=N)N`, the activation was 70.5% (active). In the case of `O=S(=O)(NCCc1ccccn1)c1cc(Cl)cc(Cl)c1O`, the activation was 3.97%. `COc1ccc(C(C(=O)Nc2c(C)cccc2C)N2CCN(c3ccc(C)cc3)CC2)cc1` (stereo not given): the activation was 5.99%. For the molecule `Cc1nc(NC(=O)C(C)(C)C)sc1[N+](=O)[O-]`, the activation was 1.6%. For `Cc1cc(C(F)F)n2nc(C(=O)Nc3ccc(S(=O)(=O)NC45CC6CC(CC(C6)C4)C5)cc3)nc2n1`, the activation was 6.82%. The figure for `COC(=O)[C@H](Cc1ccccc1)NC(=O)N1CC(C)OC(C)C1` (stereo not given in full) is -0.71%; for `C[N+](C)(C)CCNC(=O)c1c[nH]c2ccccc12` it is 3.46%; for `O=C(CSc1nc(-c2ccco2)cc(C(F)(F)F)n1)NCc1cccs1` it is 75.6% (active).

`Cc1ccc(NC(=O)CN(C)C(=O)c2ccc(Cl)c(S(=O)(=O)NCc3ccco3)c2)cc1`: the activation is 1.71%. Turning to `c1ccc(-c2csc(N3CCc4ccccc4C3)n2)cc1`, the activation is 73% (active). Take `CCOC(=O)C1CCCN(C(=O)C2CCN(c3nnc(-n4cccc4)s3)CC2)C1` (stereo not given): the activation was -0.39%. As for `COc1ccc(CC(N)c2csc(NC(=O)Nc3ccc(C(C)C)cc3)n2)cc1` (stereo not given), the activation was 47.2% (active). With `O=C(OCCN=C1NS(=O)(=O)c2ccccc21)c1cccc([N+](=O)[O-])c1`, the activation was 0.99%.

For `CCOc1ncccc1C(=O)OCC(=O)c1c[nH]c2ccccc12`, the activation was 14.1%. The figure for `O=C(NCC1(N2CCCCC2)CCCCC1)c1cccc(S(=O)(=O)Nc2ccccc2Cl)c1` is -0.1%. Turning to `CC1CCCN(c2cccc3c2S(=O)(=O)N(Cc2ccc(F)cc2)[C@@H](C)[C@H](c2ccccc2)O3)C1` (stereo not given in full), the activation was 0.84%. Then `O=C(Cn1cnc2c(cnn2-c2ccc(F)cc2)c1=O)NCCc1ccccc1`, with -0.7%; and `COc1ccccc1Cc1c(-c2ccc(Cl)cc2)nc2ccc(Cl)cn12`, with -1.69%. For `CN(C)CCCN(C(=O)c1ccc(S(=O)(=O)N2CCCCCC2)cc1)c1nc2ccc(Br)cc2s1`, the activation was 58.3% (active). Then `COC(=O)Cc1csc(Nc2c(C)n(C)n(-c3ccccc3)c2=O)n1`, with 7.82%; and `CCCNC(=O)C1(C)CCN(Cc2ccc(Cl)c(Cl)c2)C1` (stereo not given), with 1.99%; and `CC1CCN(C(=O)CCNC(=O)c2ccccc2)CC1`, with 1.29%.

In the case of `COC(=O)[C@]12C[C@H](CC(=O)NCc3cccc(C(F)(F)F)c3)C(=O)N(Cc3ccc4c(c3)OCO4)C1=C[C@H](COCc1ccccc1)O[C@@H]2C`, the activation is 1.6%.
